Measurements gathered from unrelated publications.
Compare with care: the assays were run in different laboratories.
Cell line: HL-60
Observed: cell growth or viability

| Structure (SMILES) | method | time | IC50 |
| --- | --- | --- | --- |
| O=C(NO)c1ccc(Cn2cnc3c(Nc4ccc(Cl)cc4)ncnc32)cc1 | MTT | 72 h | 0.62 µM |
| Nc1cccc2c1C(=O)N(C1CCC(=O)NC1=O)C2=O (stereo not drawn) | CCK-8 | 7 days | > 10 µM |
| COc1cc([C@@H]2c3cc4c(cc3[C@@H](O[C@@H]3O[C@@H]5CO[C@@H](C)O[C@H]5[C@H](O)[C@H]3O)[C@H]3COC(=O)[C@H]23)OCO4)cc(OC)c1O | XTT | 75 h | 1.22 µM |
| COc1ccc(Nc2ncnc3c2ncn3Cc2ccc(C(=O)NO)cc2)cc1 | MTT | 72 h | 1.98 µM |
| O=C(CSc1nc2ccccc2s1)N/N=C/c1ccc(OCC(=O)Nc2cccc(Br)c2)cc1 | MTS | 72 h | > 100 µM |
| O=c1cc(OCc2cc(-c3ccccc3)no2)c2ccccc2o1 | MTS | 72 h | > 100 µM |
| COc1ccc(Nc2ncnc3c2ncn3Cc2ccc(C(=O)Nc3ccccc3N)cc2)cc1 | MTT | 72 h | 4.12 µM |
| COc1cc([C@@H]2c3cc4c(cc3[C@@H](O[C@@H]3O[C@@H]5CO[C@@H](C)O[C@H]5[C@H](O)[C@H]3O)[C@H]3COC(=O)[C@H]23)OCO4)cc(OC)c1O | MTS | 72 h | 0.3 µM |
| O=c1cc(OCc2cc(-c3ccc(C(F)(F)F)cc3)no2)c2ccccc2o1 | MTS | 72 h | > 100 µM |
| O=C(NO)c1ccc(Cn2cnc3c(Nc4cccc([N+](=O)[O-])c4)ncnc32)cc1 | MTT | 72 h | 1.86 µM |
| O=C(CSc1nc2ccccc2s1)N/N=C/c1ccc(OCC(=O)Nc2cccc(Cl)c2)cc1 | MTS | 72 h | > 100 µM |
| c1ccc(-c2cc(CNc3cccc4cccnc34)on2)nc1 | MTS | 72 h | 64.8 µM |
